How the values were obtained:
[1] = system: Trypanosoma cruzi; assay: Growth inhibition of amastigote form of Trypanosoma cruzi Tulahuen C2C4 expressing LacZ infected in rat L6 cells assessed as reduction in parasitic growth incubated for 96 hra by CPRG/Nonidet reagent based inverted microscopic analysis; assay type: functional, organism-based
How it was run: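 Intracellular amastigotes of T. cruzi Tulahuen C4 strain were tested in vitro for growth inhibition. IC50 values are in µM, given as the mean of two independent assays or the mean of three independent assays ± SD.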

[2] = system: L6; assay: Cytotoxicity against rat L6 cells assessed as reduction in cell viability after 70 hrs by resazurin dye based inverted microscopic analysis; settings: L6, 70 h
[3] = Selectivity index, ratio of IC50 for cytotoxicity against rat L6 cells to IC50 for growth inhibition of amastigote form of Trypanosoma cruzi Tulahuen C2C4 expressing LacZ infected in rat L6 cells; assay type: toxicity, cell-based; settings: read-out: Ratio IC50
How it was run: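 Selectivity index is calculated as the IC50 for cytotoxicity in uninfected rat skeletal L6 host cells divided by the IC50 against T. cruzi (Tulahuen C4) amastigotes. Both IC50 values are in µM.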

Row | Compound | IC50 [1] | IC50 [2] | selectivity ratio [3]
1 | COc1c(C)[nH]c2c(c1=O)[C@@H](CCCCCc1ccccc1)CC[C@H]2OC | 0.1 µM | 1.8 µM | 13.8
2 | CCCCCCCC[C@H]1CC[C@@H](O)c2[nH]c(C)c(OC)c(=O)c21 | 6.5 µM | 26.2 µM | 4
3 | COc1c(C)[nH]c(CCCCCCCCCc2ccccc2)cc1=O | 2.1 µM | > 29 µM | > 13
4 | COc1c(C)[nH]c2c(c1=O)[C@@H](CCCCCc1ccccc1)CCC2 | 1.3 µM | 6.5 µM | 5
5 | COc1c(C)[nH]c2ccc3c(c2c1=O)[C@@H]1CC[C@H](O)[C@@]3(c2ccccc2)O1 | > 20 µM | > 22 µM | > 1
6 | COc1ccccc1[C@@]12CC[C@@H](OC1)c1c2ccc2[nH]c(C)c(OC)c(=O)c12 | 19 µM | > 26 µM | > 1
7 | CCCCCCCCc1cccc2[nH]c(C)c(OC)c(=O)c12 | 10 µM | 15 µM | 1.5
8 | COc1ccccc1[C@]12CC[C@H](O[C@@H]1OC)c1c2ccc2[nH]c(C)c(OC)c(=O)c12 | 18.7 µM | > 24 µM | > 1
9 | COc1c(C)n(OC)c2c(c1=O)[C@@H](CCCC[C@H](O)c1ccccc1)CCC2 | 7.5 µM | > 26 µM | > 3.5
10 | COc1c(C)[nH]c2c(OC)ccc(CCCCCc3ccccc3)c2c1=O | 2.1 µM | > 26 µM | > 12.5
11 | COc1c(CO)[nH]c2c(c1=O)[C@H](CCCCCc1ccccc1)CCC2 | 7 µM | > 28 µM | > 4
12 | COc1cc(CCCCCc2ccccc2)c2c(=O)c(OC)c(C)[nH]c2c1OC | 12.9 µM | > 23 µM | > 1.5
13 | COc1ccc(OC)c([C@@]2(O)c3ccc4[nH]c(C)c(OC)c(=O)c4c3[C@@H]3CC[C@H]2O3)c1 | 14.7 µM | > 25 µM | > 1
14 | COc1c(C)[nH]c2c(c1=O)[C@@H](CCCCCc1ccccc1)CCC2=O | 0.5 µM | 12 µM | 24.5
15 | COc1c(CO)[nH]c2ccc3c(c2c1=O)[C@@H]1CCC[C@@]3(c2ccccc2)O1 | 14.7 µM | > 22 µM | > 1.5
16 | COc1cc(OC)cc(C2=CCCCc3c2ccc2[nH]c(C)c(OC)c(=O)c32)c1 | 13.1 µM | > 25 µM | > 1.5
17 | CCCCCCCCCCCCc1cc(=O)c(OC)c(C)[nH]1 | 5 µM | > 32 µM | > 6
18 | COc1c(CO)n(OC)c2c(c1=O)[C@H](CCCCCc1ccccc1)CCC2 | 3.9 µM | > 26 µM | > 6
19 | COc1c(C)[nH]c2c(c1=O)[C@@H](CCCCCc1ccccc1)CC[C@H]2O | 0.8 µM | > 28 µM | > 33
20 | O=C(Cn1ccnc1[N+](=O)[O-])NCc1ccccc1 [BENZNIDAZOLE] | 2.9 µM | > 345 µM | > 119
